Assay [1] addresses T1, GABA-A receptor; anion channel (Rattus norvegicus) (UniProt O09028+P15431+P18506+P18508+P19969+P20236+P23574+P23576+P28471+P28473+P30191+P62813+P63079+P63138+Q91ZM7+Q9ES14). Description: (§1) Percent response with 1 uM GABA relative to current produced by 1 uM GABA alone in rat hippocampal cells. It is filed as functional, cell-based. To be noted: Hippocampus. The essentials:
(§2)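 Whole-cell patch clamp on rat hippocampal cells. Current with 1 μM GABA plus 1 μM compound is expressed as percent of the current from 1 μM GABA alone.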

Assay [2] has as its target GABA-A receptor; anion channel. The experiment in a line: Inhibition of GABA-A receptor by displacement of 35[S]-TBPS. It is filed as protein-complex assay, Rattus norvegicus. The procedure, abridged:
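[35S]-TBPS displacement on rat brain membranes, with compounds dissolved in DMSO at a final assay concentration of 0.25%. IC50 was obtained by logistic analysis.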

For assay [3], the target named is T1, GABA-A receptor; anion channel (Rattus norvegicus). Description: Percent response without GABA relative to current produced by 1 uM GABA alone in rat hippocampal cells (gated current). Format: functional, cell-based. As to conditions: Hippocampus. The essentials:
(§3)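 Whole-cell patch clamp on rat hippocampal cells. Current gated by 10 μM compound without GABA is expressed as percent of the current evoked by 1 μM GABA on the same cell.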

Assay [4] has the same target. The experiment in a line: Maximal binding constant (Bmax) determined in Scatchard analysis of 35[S]-TBPS binding. Format: protein-complex assay. The procedure, abridged: (§4)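 Scatchard analysis of [35S]-TBPS binding to rat brain membranes, with compounds dissolved in DMSO at a final assay concentration of 0.25%. Run in triplicate with triplicate determinations per point. Kd and Bmax were taken from linear regression of Scatchard-transformed data. TBPS alone vs TBPS plus test compound was compared by Student's t test.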

Assay [5] addresses Gamma-aminobutyric acid receptor subunit gamma-1 (Rattus norvegicus) (UniProt P23574). The assay is described as §1. It is filed as functional, cell-based. As to conditions: Hippocampus. The procedure, abridged: as §2
Assay [6] has the same target. The experiment in a line: Percent response without GABA relative to current produced by 1 uM GABA alone in rat hippocampal cells (No response). It is filed as functional, cell-based. To be noted: Hippocampus. The essentials: as §3
Assay [7] concerns the target GABA-A receptor; anion channel. The experiment in a line: Dissociation constant (Kd) determined in Scatchard analysis of 35[S]-TBPS binding. It is filed as protein-complex assay, Rattus norvegicus. The procedure, abridged: as §4

Activity calls are given as the source filed them. The rule behind the calls is not given here.

Sequence of Gamma-aminobutyric acid receptor subunit gamma-1 (Rattus norvegicus) (P23574 whole entry): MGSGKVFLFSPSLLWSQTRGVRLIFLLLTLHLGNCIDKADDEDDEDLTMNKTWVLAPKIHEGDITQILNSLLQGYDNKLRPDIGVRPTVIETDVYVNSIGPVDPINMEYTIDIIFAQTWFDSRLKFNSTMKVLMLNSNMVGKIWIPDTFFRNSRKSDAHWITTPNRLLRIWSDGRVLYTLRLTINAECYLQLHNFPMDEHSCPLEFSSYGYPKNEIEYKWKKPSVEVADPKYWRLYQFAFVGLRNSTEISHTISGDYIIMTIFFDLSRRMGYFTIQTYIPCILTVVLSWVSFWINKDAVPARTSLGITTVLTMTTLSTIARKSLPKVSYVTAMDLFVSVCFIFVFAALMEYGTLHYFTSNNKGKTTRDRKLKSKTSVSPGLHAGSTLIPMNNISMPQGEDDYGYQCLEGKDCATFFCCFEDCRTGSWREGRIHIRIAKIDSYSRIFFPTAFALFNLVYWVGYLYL

As to `CC(=O)C[C@@]1(C)CCC2C(CC[C@H]3C[C@H](O)CC[C@]23C)C1` (some centres not stated), the Response in assay [1] was found to be 113%. In addition, in assay [2], the half-inhibitory concentration (IC50) was determined as 3.98 µM. In assay [3], this molecule registered an Activity of 1. The molecule also gave a Bmax (pM (mg of protein)-1) in assay [4] of 1.15.
Turning to `C[C@]1(CC#N)CCC2C(CC[C@H]3C[C@H](O)CC[C@]23C)C1` (some centres not stated), the Response in assay [1] came out at 106%. In assay [2], this molecule returned an IC50 of 3.27 µM. In assay [3], this molecule displayed an Activity of 8.
Regarding `C[C@]12CCC3C[C@H](CCO)CCC3C1CCC2=O` (some centres not stated), the Response in assay [1] was found to be 127%. The molecule further gave a half-maximal inhibitory concentration (IC50) in assay [2] of 44.1 µM.
In the case of `C[C@]12CCC3C[C@H](CCO)CCC3C1CC[C@@H]2C#N` (some centres not stated), the Response in assay [5] is 346%. The concentration for half-maximal inhibition (IC50) in assay [2] amounted to 4.5 µM. For the same molecule, the result in assay [6] was inactive.
`CC(=O)[C@H]1CCC2C3CC[C@@H](CCO)CC3CC[C@@]21C` (some centres not stated): the Response in assay [1] amounted to 489%. In addition, the IC50 in assay [2] came out at 5.82 µM. Also, the Bmax (pM (mg of protein)-1) in assay [4] was found to be 1.04.
As to `CC(=O)[C@@]1(C)CCC2C(CC[C@H]3C[C@H](O)CC[C@]23C)C1` (some centres not stated), in assay [1], the Response amounted to 108%. Besides, the concentration for half-maximal inhibition (IC50) in assay [2] is 7.06 µM.
Take `CC(=O)C1CC[C@H]2[C@@H]3CC[C@H]4C[C@H](O)CC[C@]4(C)[C@H]3CC[C@]12C` (some centres not stated): in assay [1], the Response is 195%. The same molecule came in with an IC50 in assay [2] of 0.18 µM. This molecule also had an Activity in assay [3] of 30. In assay [7], this molecule had a Kd below 0.08 µM. This molecule also displayed a Bmax (pM (mg of protein)-1) in assay [4] of 1.22.

(Values after ChEMBL document CHEMBL1126987, “Modulation of GABAA receptor function by benz[e]indenes and phenanthrenes” (J Med Chem, 1993).)
